Values after ≈ are worked out from the molar mass of the structure shown.
Columns and labels:
[1] = test system: Penicillium sp.; assay: Antifungal activity against Penicillium species; assay type: functional
[2] = test system: Scedosporium apiospermum; assay: Antifungal activity against Scedosporium apiospermum; assay type: functional
Procedure, shortened: (§1)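 Broth microdilution following the EUCAST reference procedure for spore-forming moulds, in flat-bottom plates with RPMI 1640 plus 2% glucose. Inoculum was 2 × 10^5 to 5 × 10^5 CFU/ml. MICs were read visually at 24 and 48 h as 100% growth reduction versus a drug-free control for polyenes and azoles. MEC was used for caspofungin. Tests were run in duplicate and repeated twice.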

[3] = test system: Mucor; assay: Antifungal activity against Mucor species by EUCAST method; assay type: functional
[4] = test system: Aspergillus niger; assay: Antifungal activity against Aspergillus niger by EUCAST method; assay type: functional
[5] = test system: Candida parapsilosis; assay: Antifungal activity against Candida parapsilosis; assay type: functional; details: Lodderomyces parapsilosis
Procedure, shortened: (§2)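 Broth microdilution in flat-bottom plates in RPMI 1640 with 2% glucose; inoculum 0.5 × 105 to 2.5 × 10^5 CFU/ml. MICs were read spectrophotometrically at 24 h. AMB endpoint: ≥90% growth reduction vs drug-free control well. Azole and CPF endpoint: 50% reduction in optical density. MFC was taken as the lowest concentration giving 99% killing.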

[6] = Antifungal activity against Rhinocladiella aquaspersa by EUCAST method; assay type: functional
Procedure, shortened: (§3)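 Dematiaceous fungi were tested by the EUCAST spore-forming mold reference procedure: flat-bottom microdilution plates, RPMI 1640 plus 2% glucose, inoculum 2 × 105 to 5 × 10^5 CFU/ml. Endpoints were read visually at 24 and 48 h. Polyenes and azoles: 100% growth reduction vs drug-free control. CPF: minimum effective concentration. Run in duplicate and repeated twice.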

[7] = test system: Curvularia australiensis; assay: Antifungal activity against Bipolaris australiensis; assay type: functional; procedure, shortened: as §3
[8] = test system: Saccharomyces cerevisiae; assay: Antifungal activity against Saccharomyces cerevisiae; assay type: functional
Procedure, shortened: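 Broth microdilution following EUCAST for fermentative yeasts, in flat-bottom plates with RPMI 1640 plus 2% glucose. Inoculum was 0.5 × 10^5 to 2.5 × 10^5 CFU/ml. End points were read spectrophotometrically at 24 h: ≥90% growth reduction versus a drug-free control for amphotericin B, and 50% OD reduction for azoles and caspofungin. MFC was the lowest concentration giving 99% killing.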

[9] = test system: Candida albicans; assay: Antifungal activity against Candida albicans by EUCAST method; assay type: functional; procedure, shortened: as §2
[10] = test system: Candida albicans; assay: Antifungal activity against Candida albicans; assay type: functional; procedure, shortened: as §2
[11] = test system: Cunninghamella; assay: Antifungal activity against Cunninghamella species by EUCAST method; assay type: functional
[12] = test system: Mucor hiemalis; assay: Antifungal activity against Mucor hiemalis by EUCAST method; assay type: functional
[13] = test system: Sporothrix schenckii; assay: Antifungal activity against Sporothrix schenckii by EUCAST method; assay type: functional; procedure, shortened: as §1
[14] = test system: Talaromyces marneffei; assay: Antifungal activity against Penicillium marneffei; assay type: functional
[15] = test system: Aspergillus terreus; assay: Antifungal activity against Aspergillus terreus by EUCAST method; assay type: functional
[16] = test system: Fusarium solani; assay: Antifungal activity against Fusarium solani by EUCAST method; assay type: functional
[17] = test system: Candida tropicalis; assay: Antifungal activity against Candida tropicalis by EUCAST method; assay type: functional; procedure, shortened: as §2
[18] = test system: Lichtheimia corymbifera; assay: Antifungal activity against Absidia corymbifera; assay type: functional
[19] = test system: Saccharomyces cerevisiae; assay: Antifungal activity against Saccharomyces cerevisiae by EUCAST method; assay type: functional
Procedure, shortened: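 EUCAST broth microdilution for yeasts in flat-bottom plates, RPMI 1640 with 2% glucose, inoculum 0.5 × 105 to 2.5 × 10^5 CFU/ml. […] MFC is the lowest concentration giving 99% killing.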

[20] = test system: Meyerozyma guilliermondii; assay: Antifungal activity against Candida guilliermondii; assay type: functional; procedure, shortened: as §2
[21] = Antifungal activity against Cryptococcus neoformans var. neoformans; assay type: functional; details: Cryptococcus deneoformans
Procedure, shortened: (§4)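 EUCAST yeast microdilution, modified for nonfermentative yeasts: plates were sealed and agitated at 350 rpm and 30°C for 48 h.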

[22] = test system: Fusarium solani; assay: Antifungal activity against Fusarium solani; assay type: functional
[23] = test system: Scedosporium apiospermum; assay: Antifungal activity against Scedosporium apiospermum by EUCAST method; assay type: functional; procedure, shortened: as §1
[24] = test system: Clavispora lusitaniae; assay: Antifungal activity against Candida lusitaniae by EUCAST method; assay type: functional; procedure, shortened: as §2
[25] = test system: Aspergillus flavus; assay: Antifungal activity against Aspergillus flavus by EUCAST method; assay type: functional
[26] = test system: Cryptococcus gattii; assay: Antifungal activity against Cryptococcus neoformans var. gattii by EUCAST method; assay type: functional, Cryptococcus bacillisporus; procedure, shortened: as §4
[27] = test system: Rhizopus arrhizus; assay: Antifungal activity against Rhizopus oryzae by EUCAST method; assay type: functional; procedure, shortened: as §1
[28] = test system: Cunninghamella; assay: Antifungal activity against Cunninghamella species; assay type: functional
[29] = test system: Rhizopus; assay: Antifungal activity against Rhizopus species; assay type: functional; procedure, shortened: as §1
[30] = test system: Sporothrix schenckii; assay: Antifungal activity against Sporothrix schenckii; assay type: functional; procedure, shortened: as §1
[31] = test system: Trichosporon asahii; assay: Antifungal activity against Trichosporon asahii; assay type: functional
Procedure, shortened: (§5)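 Nonfermentative yeasts were tested by the EUCAST microdilution recommendations with one change: plates were sealed and agitated at 350 rpm and 30°C for 48 h.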

[32] = test system: Aspergillus terreus; assay: Antifungal activity against Aspergillus terreus; assay type: functional
[33] = test system: Geotrichum candidum; assay: Antifungal activity against Geotrichum candidum by EUCAST method; assay type: functional
[34] = test system: Aspergillus fumigatus; assay: Antifungal activity against Aspergillus fumigatus by EUCAST method; assay type: functional
[35] = test system: Trichosporon inkin; assay: Antifungal activity against Trichosporon inkin by EUCAST method; assay type: functional; procedure, shortened: as §5
[36] = test system: Nakaseomyces glabratus; assay: Antifungal activity against Candida glabrata; assay type: functional; procedure, shortened: as §2

CC[C@@H]([C@H](C)O)n1ncn(-c2ccc(N3CCN(c4ccc(OC[C@@H]5CO[C@@](Cn6cncn6)(c6ccc(F)cc6F)C5)cc4)CC3)cc2)c1=O [POSACONAZOLE]
MFC [1]: 0.5 µg/mL (≈ 0.713 µM) | MFC [2]: 1 µg/mL (≈ 1.43 µM) | MIC [3]: 0.72 µg/mL (≈ 1.03 µM) | MIC [4]: 0.26 µg/mL (≈ 0.371 µM) | MFC [5]: 0.06 µg/mL (≈ 0.0856 µM) | MIC [6]: 0.06 µg/mL (≈ 0.0856 µM) | MFC [7]: 0.125 µg/mL (≈ 0.178 µM) | MFC [8]: > 4 µg/mL | MIC [9]: 0.14 µg/mL (≈ 0.2 µM) | MFC [10]: 0.12 µg/mL (≈ 0.171 µM) | MIC [11]: 2 µg/mL (≈ 2.85 µM) | MIC [12]: 1.33 µg/mL (≈ 1.9 µM) | MIC [13]: 0.25 µg/mL (≈ 0.357 µM) | MFC [14]: 0.25 µg/mL (≈ 0.357 µM) | MIC [15]: 0.19 µg/mL (≈ 0.271 µM) | MIC [16]: 1 µg/mL (≈ 1.43 µM) | MIC [17]: 0.12 µg/mL (≈ 0.171 µM) | MFC [18]: 2 µg/mL (≈ 2.85 µM) | MIC [19]: 0.66 µg/mL (≈ 0.942 µM) | MFC [20]: 0.25 µg/mL (≈ 0.357 µM) | MFC [21]: 0.125 µg/mL (≈ 0.178 µM) | MFC [22]: > 8 µg/mL | MIC [23]: 1 µg/mL (≈ 1.43 µM) | MIC [24]: 0.06 µg/mL (≈ 0.0856 µM) | MIC [25]: 0.21 µg/mL (≈ 0.3 µM) | MIC [26]: 0.06 µg/mL (≈ 0.0856 µM) | MIC [27]: 1.89 µg/mL (≈ 2.7 µM) | MFC [28]: 2 µg/mL (≈ 2.85 µM) | MFC [29]: > 2 µg/mL | MFC [30]: 0.5 µg/mL (≈ 0.713 µM) | MFC [31]: > 8 µg/mL | MFC [32]: 0.5 µg/mL (≈ 0.713 µM) | MIC [33]: 0.37 µg/mL (≈ 0.528 µM) | MIC [34]: 0.37 µg/mL (≈ 0.528 µM) | MIC [35]: 0.28 µg/mL (≈ 0.4 µM) | MFC [36]: > 4 µg/mL
